KCNK9 block: blocks the human KCNK9 two-pore domain potassium channel. Q9NPC2. HEK293 KCNK9, FluxOR thallium flux fluorescence; hits give low values. B-score at 10 µM. 310,000 tested, 1.2% active;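 active = ratio B-score over 3 SD below the library mean, with starting fluorescence within 5 SD of its mean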;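 also: negative B-score means less thallium flux so channel inhibition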
KCNQ1 pot: potentiators or activators of human KCNQ1 potassium channel; B-score at 10 µM; 310,000 tested, 0.35% active; CHO-K1 KCNQ1, thallium flux FluxOR fluorescence; hits give high values; P51787; AID 2648;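 active = fluorescence ratio B-score, a plate-corrected score, at least three library SD, with initial intensity B-score within 5 SD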
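Medium – assay buffer, equal DMSO in all wells · Material – CHO-K1 cell line with stable KCNQ1 potassium channel expression · Signal – kinetic FluxOR thallium fluorescence, 10-s 1-Hz baseline, 110-s post-stimulus read · Compound – single concentration per compound, DMSO matched to controls · Schedule – 37 °C overnight plating, 90-min dark dye load, 20-min compound pretreatment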
KCNQ1 block: human KCNQ1 channel inhibition; P51787; CHO-K1 KCNQ1, FluxOR thallium flux fluorescence; hits give high values; B-score at 10 µM; 310,000 tested, 1.3% active;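 active = compounds whose thallium flux B-score, printed positive for inhibition, exceeds three library SD while starting fluorescence stays within three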;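 also: channel opened by potassium depolarization with thallium stimulus after 20 min compound exposure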
Cl transport mod: modulates chloride dependent transport by human KCC2; Q9H2X9; KCC2 cells, thallium flux FluoZin-2 fluorescence; B-score of Tl+ flux slope (higher = more flux/activation; lower = inhibition) at 10 µM; 190,000 tested, 2.2% active; AID 1456;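 active = thallium flux slope and its plate-corrected score both differing from the plate sample mean at a set confidence after two filtering rounds, in either direction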;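 also: slope of fluorescence scaled to starting intensity during 10 to 20 s after thallium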
Target sequence (Q9H2X9 whole entry, looked up): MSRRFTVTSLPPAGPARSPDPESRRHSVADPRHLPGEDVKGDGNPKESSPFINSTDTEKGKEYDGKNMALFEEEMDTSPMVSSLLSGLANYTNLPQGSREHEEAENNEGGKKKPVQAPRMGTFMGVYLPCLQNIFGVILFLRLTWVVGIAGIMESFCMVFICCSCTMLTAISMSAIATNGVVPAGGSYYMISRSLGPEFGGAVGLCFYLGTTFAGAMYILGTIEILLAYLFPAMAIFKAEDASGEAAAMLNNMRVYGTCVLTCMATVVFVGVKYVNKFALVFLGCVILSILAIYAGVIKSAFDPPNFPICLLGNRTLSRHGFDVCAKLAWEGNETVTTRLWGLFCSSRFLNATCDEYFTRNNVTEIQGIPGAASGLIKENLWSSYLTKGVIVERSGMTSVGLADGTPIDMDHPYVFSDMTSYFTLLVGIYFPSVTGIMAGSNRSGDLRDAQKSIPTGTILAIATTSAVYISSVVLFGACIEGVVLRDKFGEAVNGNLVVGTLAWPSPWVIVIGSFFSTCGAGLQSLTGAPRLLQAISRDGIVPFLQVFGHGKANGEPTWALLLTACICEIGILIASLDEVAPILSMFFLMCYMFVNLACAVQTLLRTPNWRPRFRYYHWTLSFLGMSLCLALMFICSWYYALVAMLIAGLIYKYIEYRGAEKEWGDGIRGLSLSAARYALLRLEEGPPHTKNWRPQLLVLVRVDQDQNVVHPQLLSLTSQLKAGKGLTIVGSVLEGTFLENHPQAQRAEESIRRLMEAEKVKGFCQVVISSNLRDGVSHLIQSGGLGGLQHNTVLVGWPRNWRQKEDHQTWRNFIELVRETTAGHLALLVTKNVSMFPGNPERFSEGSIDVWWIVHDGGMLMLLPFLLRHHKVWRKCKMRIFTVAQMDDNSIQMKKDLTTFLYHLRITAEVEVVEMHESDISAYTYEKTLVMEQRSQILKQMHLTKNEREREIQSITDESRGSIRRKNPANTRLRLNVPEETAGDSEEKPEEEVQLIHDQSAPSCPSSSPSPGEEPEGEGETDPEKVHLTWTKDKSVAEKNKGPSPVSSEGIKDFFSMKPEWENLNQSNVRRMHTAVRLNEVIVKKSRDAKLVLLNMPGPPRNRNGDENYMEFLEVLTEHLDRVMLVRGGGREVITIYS
hERG rescue: hERG (human) protection from proarrhythmic block; CHO-hERG, FluxOR thallium flux, dofetilide IC70 present; activation (rescue from dofetilide block), less the hit threshold, % at 10 µM; 310,000 tested, 0.51% active;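 active = activation above the mean of controls blocked by dofetilide plus 5 SD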;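 also: thallium influx through hERG after potassium depolarization seen as dye fluorescence rise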
KCNK3 inh: human KCNK3 channel inhibition, primary screen; O14649; CHO-KCNK3 thallium flux, FluxOR fluorescence; hits give low values; B-score at 10 µM; 340,000 tested, 0.84% active;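 active = B-score under library mean minus 4 SD, starting fluorescence ratio at most library mean plus 5 SD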;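 also: more negative B-score means stronger inhibition of thallium flux through KCNK3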
KCNK9 block conf: human KCNK9 inhibitor confirmation; shares compounds with KCNK9 block; 4,900 tested, 43% active; inhibition, % at 10 µM; HEK293 KCNK9 cells, FluxOR thallium flux fluorescence;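 active = thallium signal inhibited by more than 5 SD of the compound-free buffer control wells, on both duplicate plates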;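 also: 0% = assay buffer control wells without compound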
Kir21 sel: selectivity of KCNK9 modulators against mouse Kir2.1; shares compounds with KCNK9 block; Kir2.1 cells, FluxOR thallium flux fluorescence; inhibition, % at 10 µM; 4,900 tested, 4% active; AID 492993;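 active = thallium signal drop more than 5 SD beyond the mean of the no-compound control wells, seen in both duplicate plates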;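 also: signal is fluorescence rise after thallium addition divided by baseline fluorescence; plate controls were assay buffer only for no effect and full block by chlorpromazine control for full effect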
KCNK9 uninduced: non-induced cell nonspecific activity of KCNK9 modulators; inhibition, % at 10 µM; 4,900 tested, 40% active; shares compounds with KCNK9 block; AID 492997; non-induced KCNK9-HEK293, FluxOR thallium flux;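 active = thallium signal drop beyond 5 SD of the untreated control mean, on both duplicate plates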;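 also: plate controls were buffer only IC0 wells for no effect and SID17386958 at its maximal inhibitory level for full effect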
Starred values were filed as active, the others as inactive; i = inactive; x = no result given. An excerpt weighted towards active compounds, which were near 4.1% of everything screened.

SMILES | KCNK9 block | KCNQ1 pot | KCNQ1 block | Cl transport mod | hERG rescue | KCNK3 inh | KCNK9 block conf | Kir21 sel | KCNK9 uninduced
Cc1cccc(C)c1OCC(O)CN1CCN(c2ccccc2)CC1 (stereo not drawn) | i | i | i | -0.754 | -15.6 | i | i | i | i
CCn1cnc2c1c(=O)n(Cc1csc(-c3ccccc3)n1)c(=O)n2Cc1ccccc1 | i | i | i | x | -11.4 | i | i | i | i
CC1CCc2c(sc(NS(=O)(=O)c3ccccc3)c2C(=O)OC(C)C)C1 (stereo not drawn) | i | 26* | i | 10.2* | 4.4 | i | i | i | i
Cc1cc(C)nc(N/N=C/c2ccccc2OCc2ccc([N+](=O)[O-])cc2)n1 | -14.9* | i | i | -0.109 | -8.2 | i | 51.0%* | i | 28.5%*
Cc1nc(NC(=O)c2ccccc2)sc1C1(C)CC(c2c(Cl)cccc2Cl)=NO1 (stereo not drawn) | -9.81* | i | i | -0.528 | -17.0 | i | 55.0%* | i | 36.0%*
Cc1noc(C)c1S(=O)(=O)Nc1ccc(O)c2c(=O)cc(-c3ccccc3Cl)oc12 | i | i | i | -2.55 | -3.1 | i | i | i | i
CCOC(=O)C1CCN(Cc2cc(=O)oc3c(C)c(C)ccc23)CC1 | i | i | i | x | -7.5 | i | i | i | i
COc1cc(CN2CCCC(C(=O)c3ccccc3SC)C2)cc(OC)c1 (stereo not drawn) | i | i | i | x | -12.3 | i | i | i | i
CCN(CC(=O)NC(=O)NC1CCCCC1)Cc1ccccc1 | i | i | i | x | -6.8 | i | i | i | i
O=C(c1cc(-c2ccc(Cl)cc2)n(-c2ccc(Cl)c(Cl)c2)n1)N1CCOCC1 | i | i | i | 0.192 | -6.5 | i | x | x | x
O=C(NC1CCCCC1)[C@H](CSCc1ccccc1)N1Cc2ccccc2C1=O | i | i | i | -1.09 | -8.4 | i | i | i | i
COC(=O)c1ccc(S(=O)(=O)N2CCN(C(c3ccccc3)c3ccccc3)CC2)n1C | i | i | i | -0.29 | -3.2 | i | i | i | i
O=C(CN1CCC(Cc2ccccc2)CC1)NC(=O)NC1CCCCC1 | i | i | i | 0.356 | -15.0 | i | i | i | i
O=C1NN(c2ccc(F)c(Cl)c2)C(=O)/C1=C\c1cccc(OC(=O)c2cccs2)c1 | i | i | i | x | -11.4 | i | i | i | i
CC(C)CNC(=O)N1c2ccccc2Sc2ccccc21 | i | i | i | -1.8 | -12.5 | i | i | i | i
COc1cc(OC)c(OC)cc1CN1CCCC(C(=O)c2ccccc2SC)C1 (stereo not drawn) | i | i | i | x | -9.0 | i | i | i | i
CC1C(=O)C(C)C(c2cc(Br)ccc2O)NC1c1cc(Br)ccc1O (stereo not drawn) | x | x | x | x | x | i | x | x | x
O=C(CSc1ccccc1)NCC(c1ccco1)N1CCCCC1 (stereo not drawn) | x | x | x | x | x | i | x | x | x
Cc1ccccc1NC(=O)NCCc1nc2ccccc2[nH]1 | i | i | i | 0.115 | -8.6 | i | x | x | x
CN(C)c1cc(N/N=C/c2ccccc2C(F)(F)F)nc(N(C)C)n1 | i | i | i | x | -12.6 | i | i | i | i
COc1ccc(C2NC(=O)NC(C)=C2C(=O)OC2CCCC(C)C2)cc1 (stereo not drawn) | i | i | i | x | -12.7 | i | x | x | x
CCn1c(SCc2ccccc2Cl)nc2ccccc21 | i | i | i | -0.276 | -9.0 | i | x | x | x
C=CCc1cccc(Cl)c1OCCON1C(=O)CCC1=O | i | i | i | 0.0345 | -12.8 | i | x | x | x
CCCOc1ccc(NC(=O)CNC(=O)c2cc(OC)cc(OC)c2)cc1OCCC | i | i | i | x | -8.8 | i | x | x | x
COc1cccc(NC(=O)c2sc3nc(N4CCOCC4)c4c(c3c2N)CCCC4)c1 | -11* | i | i | x | -16.1 | i | i | i | i
SMILES | KCNK9 block | KCNQ1 pot | KCNQ1 block | Cl transport mod | hERG rescue | KCNK3 inh | KCNK9 block conf | Kir21 sel | KCNK9 uninduced
COc1ccccc1OCC(=O)NCCS(=O)(=O)N1CCN(c2ccccc2)CC1 | i | i | i | x | -12.5 | i | x | x | x
CCOC(=O)C1(Cc2ccccc2C)CCCN(C(=O)c2ccc(CSC)o2)C1 (stereo not drawn) | i | i | i | x | -10.9 | i | x | x | x
O=C(NNC(=S)Nc1ccc(F)cc1F)c1ccco1 | i | i | i | x | -10.8 | i | x | x | x
NC1=NC(c2cn[nH]c2-c2cccc(F)c2)n2c(nc3ccccc32)N1 (stereo not drawn) | i | i | i | -0.0409 | -9.6 | i | x | x | x
Cc1ccc(S(=O)(=O)N(C)c2ccccc2C(=O)NC2CCCC2)cc1 | i | i | i | 0.584 | -6.2 | i | x | x | x
Cc1nc(C(C)NC(=O)c2cc(COc3ccc(C)c(C)c3)on2)c(C)s1 (stereo not drawn) | i | i | i | x | -8.5 | i | i | i | i
Cc1ccc(S(=O)(=O)NC2=NCN(CCc3ccccc3)CN2)cc1 | i | i | i | x | -2.7 | i | x | x | x
CC(=O)NS(=O)(=O)c1cccnc1Nc1ccc(Cl)c(Cl)c1 | i | i | i | 0.279 | -9.1 | i | x | x | x
Cc1ccc(N2CC(C(=O)OCc3ccccc3F)CC2=O)cc1 (stereo not drawn) | i | i | i | -1.46 | -5.6 | i | x | x | x
Cc1nc(C(=O)N2CCc3c([nH]c4ccccc34)C2c2cc(F)ccc2F)cs1 (stereo not drawn) | -9.97* | i | i | -0.922 | -14.1 | i | 46.5%* | i | 31.0%*
Cc1ccc(SCCNC(=S)Nc2ccc(C)cc2C)cc1 | i | i | i | -0.202 | 0.2 | i | i | i | i
CCOC(=O)CN(C(=O)COc1nc(-c2ccccc2)cc(C)c1C#N)c1ccccc1C | i | i | i | -0.625 | -10.9 | i | i | i | i
